# Assay outcomes (PubChem)
# OX1R antag-1: human HCRTR1 antagonism; CHO/OX1R cells, Fluo-8 calcium fluorescence, orexin A; inhibition, % at 5 µM; 330,000 compounds, 0.43% hits; AID 434989;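 active means inhibition above its plate's threshold, mean inhibition of all tested compounds on the plate plus 3 SD, cut at about 37% in these data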;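 further: 0% = orexin A challenge wells and 100% = SB-334867-A antagonist wells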
# Target sequence (O43613 whole entry, looked up): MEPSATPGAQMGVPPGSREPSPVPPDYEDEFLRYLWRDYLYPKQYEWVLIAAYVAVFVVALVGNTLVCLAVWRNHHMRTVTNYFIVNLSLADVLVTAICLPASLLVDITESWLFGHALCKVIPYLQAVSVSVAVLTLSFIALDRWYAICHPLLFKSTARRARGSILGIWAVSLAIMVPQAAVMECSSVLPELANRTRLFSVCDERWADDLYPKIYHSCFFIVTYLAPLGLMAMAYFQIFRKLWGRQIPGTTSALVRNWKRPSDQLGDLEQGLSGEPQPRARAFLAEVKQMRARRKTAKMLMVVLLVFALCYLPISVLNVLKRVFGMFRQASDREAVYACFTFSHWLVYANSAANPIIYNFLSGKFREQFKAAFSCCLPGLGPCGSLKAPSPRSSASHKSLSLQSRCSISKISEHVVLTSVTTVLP
# OX1R antag-2: OX1R (human) antagonism; OX1R-expressing cells, FRET antagonist read-out; O43613; AID 485270; inhibition, % at 6.6 µM; 330,000 compounds, 1.8% hits; in the data active means inhibition mostly above about 38%, no sharp cut-off; inactive means mostly below about 40%;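 further: 0% = agonist challenge alone and 100% = reference antagonist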
# CHO-K1 Ca antag: counter-screen for M1 antagonists: effect in parental CHO-K1 cells. ATP-induced calcium, Fluo-8 fluorescence. inhibition, % at 3 µM. 360,000 compounds, 0.6% hits;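 active means inhibition above a per-plate cutoff, the plate's mean sample inhibition plus 3 SD, cut at about 24% in these data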;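 further: 0% = DMSO plus EC80 ATP and 100% = DMSO alone without ATP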
# CHO-K1 Ca ag: counter-screen for M1 agonists: effect in parental CHO-K1 cells | Fluo-8 calcium fluorescence; scaled to maximal ATP response, vehicle zero | activation, % at 3 µM | 360,000 compounds, 0.48% hits; in the data active means activation above about 15%;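 further: untransfected CHO-K1 host cells lacking M1 receptor as counterscreen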
# CHO-K1 Ca PAM: M1 PAM counterscreen hit in parental CHO-K1 cells; ATP EC20, Fluo-8 calcium fluorescence; 0% at ATP EC20, 100% at ATP max; activation, % at 3 µM; 360,000 compounds, 0.02% hits;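 active means activation above the run cutoff, the mean activation of all test compounds plus 3 SD, cut at about 40% in these data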;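 further: peak over basal fluorescence ratio in a 140 s read after ATP addition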
# CHO parental Ca: counter-screen: ATP calcium response change in parental CHO cells; AID 463079; 330,000 compounds, 0.63% hits; parental CHO-K1, ATP-induced calcium, Fluo-8 fluorescence; inhibition, % at 5.6 µM;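 active means inhibition above that plate's mean sample inhibition plus 3 SD, cut at about 26% in these data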;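 further: 0% = ATP-challenged DMSO wells and 100% = DMSO wells without ATP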
#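 Assay system: parental CHO cells; Read-out basis: percent inhibition of ATP-evoked calcium rise, normalized to controls; Benchmarks: ATP and no-ATP DMSO wells; Compound dosing: single nominal dose of 5.6 µM per compound; Signal: Fluo-8 calcium dye fluorescence; Also added: ATP as calcium-mobilizing challenge; Repeats: singlicate.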
# Active calls of the source: *; nt = no result given. The list is not random: actives were taken first. Their share in the collection is about 2.9%.
SMILES,OX1R antag-1,OX1R antag-2,CHO-K1 Ca antag,CHO-K1 Ca ag,CHO-K1 Ca PAM,CHO parental Ca
Cc1ccc(C(=O)N2CC(C)OC(C)C2)cc1[N+](=O)[O-] (centres undefined),-7,20,15,0,-14,-11
CC1c2cc3c(cc2CCN1C(=O)c1cccc(F)c1)OCCCO3 (centres undefined),-30,28,-4,1,-14,-20
CN(C)c1ccc(/C=C/c2cccc[n+]2[O-])cc1,0,28,5,3,11,3
Cc1ccc(NN2C(=O)C=C(c3ccc(Cl)cc3)C2=O)cc1,73*,39,31*,5,4,68*
CC(=O)N1CCN(C(=O)c2ccc3c(c2)S(=O)(=O)c2ccccc2C3=O)CC1,-11,69*,-14,0,-10,-14
Cc1cccc(C(=O)NCC(=O)OCC(=O)c2cc(C)n(CC3CCCO3)c2C)c1 (centres undefined),-25,18,5,17*,8,1
O=C(CN1CCOCC1)N1CCN(c2ccc([N+](=O)[O-])cc2)CC1,-4,75*,-11,4,13,-3
Cc1cc(=O)n2c(n1)SCOC2,-6,9,-13,3,27,4
Cc1cccc(NC(=O)c2ccc3c(c2)OCCO3)c1C,-13,12,-6,0,10,-3
CCOC(=O)c1ccc(N2CCOCC2)c(NS(=O)(=O)c2ccc(F)cc2)c1,-28,24,-10,1,2,-18
Cc1ccc(C)c(N2CCN(C(=O)c3ccc(CSc4nc5ccncc5[nH]4)cc3)CC2)c1,53*,16,3,10,18,44*
CS(=O)(=O)Nc1ccccc1C(=O)Nc1cc(Cl)cc(Cl)c1,11,46*,-7,3,13,19
O=C(CN1CCN(C(c2ccccc2)c2ccccc2)CC1)NC(=O)NCc1ccco1,-33,8,27*,-1,-9,-16
CC1Cn2c(nnc2-c2ccc(F)cc2)S1 (centres undefined),4,-1,26*,0,-3,-2
COc1cc(-c2nc3ccccc3s2)ccc1O,-18,21,11,2,-5,-6
COc1cc(N2C(=O)c3ccccc3C2=O)c(Cl)cc1C(=O)OCC(=O)NCc1ccco1,-5,37,28*,0,-9,-21
COC(=O)CSc1nnc2n(-c3ccc(OC)cc3)c(=O)c3c4c(sc3n12)CCCCC4,-32,31,24*,-1,-2,-26
O=C(N/N=C/c1ccc2ncccc2c1)c1cccc([N+](=O)[O-])c1,0,72*,-13,1,13,-10
O=C(COc1coc(CN2CCCc3ccccc32)cc1=O)Nc1cccc([N+](=O)[O-])c1,-19,21,2,1,-4,-1
O=C(c1ccc([N+](=O)[O-])s1)N1CCc2ccccc21,-5,7,-9,0,-10,-1
CCCCc1nnc(NC(=O)C2CC(=O)N(c3ccc(C)cc3)C2)s1 (centres undefined),-25,2,-12,2,14,-11
O=C(CCC(=O)N1CCOc2ccccc21)NCCc1ccccc1,-21,7,-4,1,21,5
Cc1nc2ccc(S(=O)(=O)Nc3ccc(-c4nc5cccnc5s4)cc3)cc2s1,-37,4,-2,2,22,-12
CC1(C)C(Cl)C(=O)C(C(=O)c2ccccc2)C(=O)C1Cl (centres undefined),-4,13,-5,0,1,-1
C/C(=N\NC(=O)c1ccc([N+](=O)[O-])cc1)c1cc2ccccc2oc1=O,-2,68*,-10,1,15,0
SMILES,OX1R antag-1,OX1R antag-2,CHO-K1 Ca antag,CHO-K1 Ca ag,CHO-K1 Ca PAM,CHO parental Ca
Cc1cc2c(NCc3ccccc3)ncnc2s1,23,9,16,10,-7,32*
CC(=O)Nc1ccc(S(=O)(=O)N2CCCC2C(=O)Nc2ccc(F)cc2)cc1 (centres undefined),13,16,-8,1,7,-5
CC(Oc1ccc2c(-c3ccccc3)cc(=O)oc2c1)C(=O)N1CCC[C@@H]1C(N)=O (some centres undefined),-4,15,0,0,1,-13
CCc1ccc(N2C(=O)CN(Cc3cc(OC)c(OC)c(OC)c3)C2=S)cc1,-29,17,-11,4,23,-13
O=C(CN1C(=O)C2CC=CCC2C1=O)Nc1ccc(S(=O)(=O)Nc2nccs2)cc1 (centres undefined),-9,8,-8,1,14,-4
COc1ccc(-c2sc3ccccc3c2-c2ccc(OCCN(C)C)cc2)cc1,70*,2,2,4,9,50*
COc1ccc(C(=O)OCC(=O)Nc2ccc(OC(F)F)cc2)c(OC)c1,-8,13,25*,0,-6,-4
CC(=O)c1cn(CC(=O)Nc2ccccc2C(F)(F)F)c2ccccc12,-10,23,27*,1,-23,-11
O=C(CCN1C(=O)c2ccc([N+](=O)[O-])cc2C1=O)Nc1ccc(O)cc1C(=O)O,-14,56*,-18,0,15,-6
COCCNC(=S)N1CCC(c2nc(-c3ccc(N(C)C)cc3)no2)CC1,-14,15,-1,4,14,-7
COc1ccc(S(=O)(=O)N2CCCC2C(=O)n2nc(C)cc2C)cc1 (centres undefined),0,12,30*,0,-15,-15
CCN(CC(=O)Nc1c(F)cccc1F)C(=O)c1ccc2c(c1)S(=O)(=O)N=C1CCCCCN12,-6,6,2,0,-3,-11
Cc1ccc(Sc2cnn(-c3ccccc3)c(=O)c2Cl)cc1,-19,26,-17,0,16,38*
CCOC(=O)Cc1nnc(Nc2ccc(C(=O)NC)cc2)c2ccccc12,-11,2,-4,0,-8,-9
COc1ccc2[nH]c(=O)c(CN(Cc3cccs3)C(=S)Nc3cccc(C)c3)cc2c1,-20,14,3,1,12,-17
O=C1N=C(N2CCCCC2)S/C1=C\c1ccncc1,-1,45*,-4,1,4,-2
CCC(CC)=NNc1ccc(S(N)(=O)=O)cc1[N+](=O)[O-],-1,46*,-8,0,3,4
Cc1c(C)c2ccc(OCC(=O)N[C@@H](Cc3c[nH]c4ccccc34)C(=O)O)cc2oc1=O,14,8,29*,0,-16,-9
COc1ccccc1N1CCN(/N=C\c2sccc2C)CC1,-9,14,3,20*,11,-1
Cc1cc(C(=O)OCC(=O)NC(=O)c2cccn2C)c2ccccc2n1,-13,25,-5,0,2,45*
O=C1C(Cl)=C(Nc2ccccc2)C(=O)c2ccccc21,18,40,-4,0,10,24
Cc1ccc(Cl)cc1NC(=O)c1cc2ccccc2cc1O,46*,65,2,7,8,58*
